Values joined by “and” are separate entries in the source; they are usually repeats but may differ in a detail not shown here. Equal entries are not always repeated.
Experiments:
Assay type in all cases: functional
Rattus norvegicus [1] = assay: extent of paw swelling following treatment with the compound in the rat adjuvant arthritis model observed on day 12 at 0.050 mg/kg dose; details: dose 0.05 mg/kg
In short: (§1)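 Rat adjuvant arthritis with iv dosing every second day, starting 2 days before the adjuvant/antigen challenge. Initial doses ranged 0.05 to 0.50 mg/kg, eight rats per dose. Each hind paw was measured by caliper. Swelling minus age-matched normal paw, expressed as % of untreated animals.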

Mus musculus [2] = assay: On set and incidence of arthritis in the Mouse Type II collagen model at 0.5 dose mg/kg on day 40, expressed as number of mice treated out of 12 tested
In short: (§2)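 DBA/1 Lac mice sensitized with bovine type II collagen (100 μg) in Freund's complete adjuvant, ip boost (100 μg) on day 21. Freshly dissolved compound in sterile saline was given iv every second day, day 19 through day 40, groups of 12. A mouse was scored arthritic if erythema or edema was present on any digit, paw or appendage. Incidence reported as number positive of 12.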

Rattus norvegicus [3] = assay: extent of paw swelling following treatment with the compound in the rat adjuvant arthritis model observed on day 16 at 0.050 mg/kg dose; details: dose 0.05 mg/kg; in short: as §1
Mus musculus [4] = assay: Extent of paw swelling after treatment with thymopentin-5 (TP-5) compound in the Mouse Type II collagen arthritis at 1 mg/kg on day 30.
In short: (§3)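 DBA/1 Lac mice immunized with bovine type II collagen (100 μg) in Freund's complete adjuvant at four to six back sites, then boosted ip (100 μg) on day 21. Dosing was iv in sterile saline every second day from day 19 through day 40, 12 mice per dose. Each hind paw was measured by caliper. Result given as % of untreated swelling after subtracting age-matched normal paw.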

Mus musculus [5] = assay: On set and incidence of arthritis in the Mouse Type II collagen model at 0.5 dose mg/kg on day 37,expressed as number of mice treated out of 12 tested; in short: as §2
Mus musculus [6] = assay: On set and incidence of arthritis in the Mouse Type II collagen model at 0.5 dose mg/kg on day 44, expressed as number of mice treated out of 12 tested; in short: as §2
Rattus norvegicus [7] = assay: extent of paw swelling following treatment with the compound in the rat adjuvant arthritis model observed on day 19 at 0.050 mg/kg dose; details: dose 0.05 mg/kg; in short: as §1
Mus musculus [8] = assay: On set and incidence of arthritis in the Mouse Type II collagen model following 0.5 mg/kg on day 30.; in short: as §2
Mus musculus [9] = assay: Extent of paw swelling after treatment with thymopentin-5 (TP-5) compound in the Mouse Type II collagen arthritis at a dosage of 0.5 mg/kg on day 30; in short: as §3
Mus musculus [10] = assay: On set and incidence of arthritis in the Mouse Type II collagen model at 0.5 dose mg/kg on day 37, expressed as number of mice treated out of 12 tested; in short: as §2
Mus musculus [11] = assay: Extent of paw swelling after treatment with thymopentin-5 (TP-5) compound in the Mouse Type II collagen arthritis at a dosage of 0.5 mg/kg on day 40; in short: as §3
Mus musculus [12] = assay: Extent of paw swelling after treatment with thymopentin-5 (TP-5) compound in the Mouse Type II collagen arthritis at a dosage of 0.5 mg/kg on day 37; in short: as §3
Mus musculus [13] = assay: On set and incidence of arthritis in the Mouse Type II collagen model at 0.5 dose mg/kg on day 40, expressed as ratio of number treated to that of control:12 animals tested; in short: as §2
Mus musculus [14] = assay: Extent of paw swelling after treatment with thymopentin-5 (TP-5) compound in the Mouse Type II collagen arthritis at a dosage of 0.5 mg/kg on day 44; in short: as §3
Mus musculus [15] = assay: On set and incidence of arthritis in the Mouse Type II collagen model at 0.5 dose mg/kg on day 40, expressed as ratio of number treated to that of control; in short: as §2
Mus musculus [16] = assay: On set and incidence of arthritis in the Mouse Type II collagen model at 0.5 dose mg/kg on day 37, expressed as ratio of number treated to that of control; in short: as §2
Mus musculus [17] = assay: On set and incidence of arthritis in the Mouse Type II collagen model at 0.5 dose mg/kg on day 44, expressed as ratio of number treated to that of control; in short: as §2
Mus musculus [18] = assay: Extent of paw swelling after treatment with thymopentin-5 (TP-5) compound in mouse type II collagen arthritis at a dosage of 1.0 mg/kg on day 30; details: 1 mg/kg; in short: as §3
Rattus norvegicus [19] = assay: extent of paw swelling following treatment with the compound in the rat adjuvant arthritis model observed on day 12 at 0.50 mg/kg dose; details: dose 0.5 mg/kg; in short: as §1
Rattus norvegicus [20] = assay: extent of paw swelling following treatment with the compound in the rat adjuvant arthritis model observed on day 16 at 0.50 mg/kg dose; details: dose 0.5 mg/kg; in short: as §1
Rattus norvegicus [21] = assay: extent of paw swelling following treatment with the compound in the rat adjuvant arthritis model observed on day 19 at 0.50 mg/kg dose; details: dose 0.5 mg/kg; in short: as §1
Mus musculus [22] = assay: Extent of paw swelling after treatment with thymopentin-5 (TP-5) compound in the Mouse Type II collagen arthritis at a dosage of 1.0 mg/kg on day 44; in short: as §3
Rattus norvegicus [23] = assay: extent of paw swelling following treatment with the compound in the rat adjuvant arthritis model observed on day 19 at 0.075 mg/kg dose; in short: as §1
Rattus norvegicus [24] = assay: extent of paw swelling following treatment with the compound in the rat adjuvant arthritis model observed on day 12 at 0.075 mg/kg dose; in short: as §1
Rattus norvegicus [25] = assay: extent of paw swelling following treatment with the compound in the rat adjuvant arthritis model observed on day 16 at 0.075 mg/kg dose; in short: as §1
Mus musculus [26] = assay: Extent of paw swelling after treatment with thymopentin-5 (TP-5) compound in the Mouse Type II collagen arthritis at a dosage of 0.01 mg/kg on day 44; in short: as §3
Mus musculus [27] = assay: Extent of paw swelling after treatment with thymopentin-5 (TP-5) compound in the Mouse Type II collagen arthritis at a dosage of 0.501 mg/kg on day 40; details: dose 0.01 mg/kg; in the assay text read “0.01 mg/kg” for “0.501 mg/kg”; in short: as §3
Mus musculus [28] = assay: Extent of paw swelling after treatment with thymopentin-5 (TP-5) compound in the Mouse Type II collagen arthritis at a dosage of 0.01 mg/kg on day 37; in short: as §3
Mus musculus [29] = assay: Extent of paw swelling after treatment with thymopentin-5 (TP-5) compound in the Mouse Type II collagen arthritis at a dosage of 0.01 mg/kg on day 30; in short: as §3

## CCCCC(NC(=O)[C@H](CCCN=C(N)N)NC(C)=O)C(=O)N[C@@H](CC(=O)O)C(=O)NC(C(=O)C[C@@H](Cc1ccccc1)C(=O)O)C(C)C (stereo not given in full)
Rattus norvegicus [1]
  Paw swelling: 0%
Mus musculus [2]
  No. of mice: 11
Rattus norvegicus [3]
  Paw swelling: 100%
Mus musculus [4]
  Paw swelling: 100%
Mus musculus [5]
  No. of mice: 11
Mus musculus [6]
  No. of mice: 12
Rattus norvegicus [7]
  Paw swelling: 100%
Mus musculus [8]
  No. of mice: 8

## CC(C)[C@H](NC(=O)[C@H](CC(=O)O)NC(=O)[C@H](CCCCN)NC(=O)[C@@H](N)CCCN=C(N)N)C(=O)C[C@@H](Cc1ccccc1)C(=O)O
Mus musculus [9]
  Paw swelling: 100%
Mus musculus [10]
  No. of mice: 7
Mus musculus [6]
  No. of mice: 7
Mus musculus [11]
  Paw swelling: 93%
Mus musculus [12]
  Paw swelling: 100%
Mus musculus [13]
  No. of mice: 8
Mus musculus [14]
  Paw swelling: 53%
Mus musculus [8]
  No. of mice: 5

## CCCCC(CC(=O)[C@@H](N)CCCN=C(N)N)C(=O)N[C@@H](CC(=O)O)C(=O)NC(C(=O)N[C@@H](Cc1ccccc1)C(=O)O)C(C)C (stereo not given in full)
Mus musculus [4]
  Paw swelling: 100%
Mus musculus [15]
  No. of mice: 7
Mus musculus [16]
  No. of mice: 7
Mus musculus [17]
  No. of mice: 8
Mus musculus [8]
  No. of mice: 3

## CC(C)C(CC(=O)[C@H](CC(=O)O)NC(=O)C(CCCCN)N(C)C(=O)[C@@H](N)CCCN=C(N)N)C(=O)N[C@@H](Cc1ccccc1)C(=O)O (stereo not given in full)
Mus musculus [2]
  No. of mice: 8
Mus musculus [18]
  Paw swelling: 100% and 46% and 53%
Mus musculus [10]
  No. of mice: 4
Mus musculus [6]
  No. of mice: 8
Rattus norvegicus [19]
  Paw swelling: 0%
Rattus norvegicus [20]
  Paw swelling: 80%
Mus musculus [8]
  No. of mice: 6
Rattus norvegicus [21]
  Paw swelling: 52%

## CCCC[C@H](NC(=O)[C@@H](N)CCCN=C(N)N)C(=O)N[C@@H](CC(=O)O)C(=O)C[C@H](C)C(=O)O
Mus musculus [22]
  Paw swelling: 100%
Mus musculus [15]
  No. of mice: 11
Mus musculus [16]
  No. of mice: 11
Mus musculus [17]
  No. of mice: 12
Mus musculus [8]
  No. of mice: 8

## CCCCC(CC(=O)[C@@H](N)CCCN=C(N)N)C(=O)N[C@@H](CC(=O)O)C(=O)NC(C(=O)C[C@H](C(=O)O)C(C)C)C(C)C (stereo in doubt; 1h-B)
Mus musculus [16]
  No. of mice: 7
Rattus norvegicus [23]
  Paw swelling: 70%
Rattus norvegicus [24]
  Paw swelling: 0%
Mus musculus [17]
  No. of mice: 9
Rattus norvegicus [25]
  Paw swelling: 100%
Mus musculus [8]; 0.5 mg/kg
  No. of mice: 6

## CCCC[C@H](NC(=O)[C@@H](N)CCCN=C(N)N)C(=O)N[C@@H](CC(=O)O)C(=O)N[C@H](C(=O)C[C@@H](Cc1ccccc1)C(=O)O)C(C)C (stereo in doubt; 1c-A)
Rattus norvegicus [1]
  Paw swelling: 0%
Mus musculus [2]
  No. of mice: 10
Rattus norvegicus [3]
  Paw swelling: 100%
Mus musculus [10]
  No. of mice: 9
Mus musculus [6]
  No. of mice: 8
Mus musculus [26]; 0.01 mg/kg
  Paw swelling: 66% and 69% and 70% and 63%
Rattus norvegicus [7]
  Paw swelling: 100%
Mus musculus [8]; 0.5 mg/kg
  No. of mice: 5

## CC(C)[C@H](NC(=O)[C@H](CC(=O)O)NC(=O)[C@@H]1CCCN1C(=O)[C@@H](N)CCCN=C(N)N)C(=O)C[C@@H](Cc1ccccc1)C(=O)O (stereo in doubt; 1b-A)
Mus musculus [27]
  Paw swelling: 60%
Mus musculus [28]
  Paw swelling: 72%
Mus musculus [2]
  No. of mice: 9
Mus musculus [29]
  Paw swelling: 62%
Mus musculus [6]
  No. of mice: 9
Mus musculus [26]
  Paw swelling: 47%
Mus musculus [8]; 0.5 mg/kg
  No. of mice: 8
